What was measured:
[1] = target: T1, 3',5'-cyclic-AMP phosphodiesterase 4B (Homo sapiens, UniProt Q07343); assay: Inhibition of PDE4B (unknown origin) assessed as hydrolysis of [3H]-cGMP into [3H]-GMP incubated for 30 mins by scintillation of proximity assay; settings: in the assay text read “[3H]-cAMP into [3H]-AMP” for “[3H]-cGMP into [3H]-GMP”
How it was run: (§1)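 Scintillation proximity assay of [3H]-cAMP or [3H]-cGMP hydrolysis to [3H]-AMP or [3H]-GMP. Enzyme was diluted to 1–2 nM in 50 mM Tris pH 7.5, 8.3 mM MgCl2 and 1.7 mM EGTA. Reaction was started by adding enzyme, test solution and radiolabelled substrate, then incubated at 30 °C for 30 min and stopped with SPA beads. Run in duplicate.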

Mus musculus [2] = assay: Antiinflammatory activity against PMA-induced ICR mouse ear oedema model assessed as reduction in ear swelling at 1 mg/ear topically administered and measured after 4 hrs; type: functional
How it was run: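 Male ICR mice, 8 weeks old. The sample was applied topically to the right ear at 1.0 mg/ear in ethanol before PMA. After 4 h the mice were killed by cervical dislocation and both ears were measured with a micrometer. Oedema was the thickness difference between the ears; inhibition was the percent reduction versus the model group.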

Homo sapiens [3] = organism: Homo sapiens; assay: Selectivity index, ratio of IC50 for PDE1A (unknown origin) to IC50 for PDE4B (unknown origin)
Homo sapiens [4] = organism: Homo sapiens; assay: Selectivity index, ratio of IC50 for PDE1B (unknown origin) to IC50 for PDE4B (unknown origin)
Homo sapiens [5] = organism: Homo sapiens; assay: Selectivity index, ratio of IC50 for PDE1C (unknown origin) to IC50 for PDE4B (unknown origin)
Homo sapiens [6] = organism: Homo sapiens; assay: Selectivity index, ratio of IC50 for PDE2A (unknown origin) to IC50 for PDE4B (unknown origin)
Homo sapiens [7] = organism: Homo sapiens; assay: Selectivity index, ratio of IC50 for PDE3A (unknown origin) to IC50 for PDE4B (unknown origin)
Homo sapiens [8] = organism: Homo sapiens; assay: Selectivity index, ratio of IC50 for PDE3B (unknown origin) to IC50 for PDE4B (unknown origin)
Homo sapiens [9] = organism: Homo sapiens; assay: Selectivity index, ratio of IC50 for PDE5A (unknown origin) to IC50 for PDE4B (unknown origin)
Homo sapiens [10] = organism: Homo sapiens; assay: Selectivity index, ratio of IC50 for PDE7A (unknown origin) to IC50 for PDE4B (unknown origin)
Homo sapiens [11] = organism: Homo sapiens; assay: Selectivity index, ratio of IC50 for PDE10A (unknown origin) to IC50 for PDE4B (unknown origin)
Mus musculus [12] = assay: Antiinflammatory activity against calcipotriol-induced atopic dermatitis mouse model assessed as swelling inhibition by measuring thickness of left ear at 30 mg/kg for 14 days (RVB = 0.26 +/- 0.01 mm); type: functional; settings: time 14 day
How it was run: (§2)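 Ointment was applied to the dorsal side of the left ear twice daily (30 mg/kg) for 14 days; the normal group received ethanol. On day 17 the mice were anaesthetized with 10% chloral hydrate and ear thickness was measured with a micrometer. Percent inhibition of the inflammatory reaction was calculated against untreated animals.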

Mus musculus [13] = assay: Antiinflammatory activity against calcipotriol-induced atopic dermatitis mouse model assessed as swelling inhibition by measuring thickness of right ear at 30 mg/kg for 14 days (RVB = 0.55 +/- 0.06 mm); type: functional; settings: time 14 day; how it was run: as §2
Mus musculus [14] = assay: Antiinflammatory activity against calcipotriol-induced atopic dermatitis mouse model assessed as swelling inhibition at 30 mg/kg for 14 days; type: functional; set-up: scale not given: the % may be the effect or the level left; settings: time 14 day; how it was run: as §2
[15] = Phototoxicity in albino guinea pig assessed as skin reaction score at 5 mg/kg topical treatment irradiated with 4.2 mw/cm2 UVA for 40 mins and measured after 24 hrs day of light irradiation by H and E staining based microscopic analysis; type: organism-based, Cavia porcellus; settings: in vivo, topical_or_ocular
How it was run: (§3)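 Albino guinea pigs (250–300 g) were randomized into 5 groups. Four 2 cm × 2 cm depilated areas beside the spine were prepared 24 h before dosing, and 0.2 mL of test substance was applied. Animals were restrained and exposed to UVA for 40 min. Erythema, eschar and oedema were scored visually at 1, 24, 48 and 72 h. Skin taken at 72 h was formalin-fixed, H&E-stained and read by a pathologist.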

[16] = Phototoxicity in albino guinea pig assessed as skin reaction score at 10 mg/kg topical treatment irradiated with 4.2 mw/cm2 UVA for 40 mins and measured after 24 hrs day of light irradiation by H and E staining based microscopic analysis; type: organism-based, Cavia porcellus; settings: in vivo, topical_or_ocular; how it was run: as §3
[17] = Phototoxicity in albino guinea pig assessed as skin reaction score at 24 mg/kg topical treatment irradiated with 4.2 mw/cm2 UVA for 40 mins and measured after 24 hrs day of light irradiation by H and E staining based microscopic analysis; type: organism-based, Cavia porcellus; settings: in vivo, topical_or_ocular; how it was run: as §3
[18] = Toxicity in Sprague-Dawley rat assessed as systemic toxicity at 700 mg/kg, po for 14 days; type: organism-based; settings: in vivo, 336 h, time 14 day
How it was run: (§4)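 Healthy male and female Sprague-Dawley rats, 8-week-old, randomised to three groups of 6 males + 6 females. Vehicle 1% CMC-Na or 400 and 700 mg/kg given by oral gavage once daily for 14 days. Mortality and clinical signs checked daily; body weight on days 0, 7, 14. Isoflurane euthanasia, macroscopic necropsy, weights of liver, kidney, testis, thymus, heart and lung.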

[19] = Toxicity in Sprague-Dawley rat assessed as death at 700 mg/kg, po for 14 days; type: organism-based; settings: in vivo, 336 h, time 14 day; how it was run: as §4
[20] = Toxicity in Sprague-Dawley rat assessed as liver/brain index at 400 to 700 mg/kg, po for 14 days; type: organism-based; settings: in vivo, 336 h, dose 400-700 mg/kg, time 14 day
How it was run: (§5)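 Sprague-Dawley rats, 8 weeks old, 6 male and 6 female per group. Dosed by oral gavage once daily for 14 days with 1% CMC-Na vehicle or 400 and 700 mg/kg. Animals were checked daily for mortality and clinical signs, with body weight recorded on days 0, 7 and 14. Rats were then euthanized under isoflurane, necropsied, and their organs weighed.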

[21] = Toxicity in Sprague-Dawley rat assessed as spleen/brain index at 400 to 700 mg/kg, po for 14 days; type: organism-based; settings: in vivo, 336 h, dose 400-700 mg/kg, time 14 day; how it was run: as §5
[22] = Toxicity in Sprague-Dawley rat assessed as white blood cell count at 400 to 700 mg/kg, po for 14 days; type: organism-based; settings: in vivo, 336 h, dose 400-700 mg/kg, time 14 day
[23] = Toxicity in Sprague-Dawley rat assessed as ALT at 400 to 700 mg/kg, po for 14 days; type: organism-based; settings: in vivo, 336 h, dose 400-700 mg/kg, time 14 day
[24] = Toxicity in Sprague-Dawley rat assessed as AST at 400 to 700 mg/kg, po for 14 days; type: organism-based; settings: in vivo, 336 h, dose 400-700 mg/kg, time 14 day
[25] = Toxicity in Sprague-Dawley rat assessed as blood pressure at 400 to 700 mg/kg, po for 14 days; type: organism-based; settings: in vivo, 336 h, dose 400-700 mg/kg, time 14 day
[26] = Toxicity in Sprague-Dawley rat assessed as blood glucose at 400 to 700 mg/kg, po for 14 days; type: organism-based; settings: in vivo, 336 h, dose 400-700 mg/kg, time 14 day
[27] = Phototoxicity in albino guinea pig assessed as infiltration of inflammatory cells at 10 mg/kg topical treatment irradiated with 4.2 mw/cm2 UVA for 40 mins and measured after 24 hrs day of light irradiation by H and E staining based microscopic analysis; type: organism-based, Cavia porcellus; settings: in vivo, topical_or_ocular, in the assay text read “72 hrs” for “24 hrs”; how it was run: as §3
[28] = Phototoxicity in albino guinea pig assessed as necrosis at 10 mg/kg topical treatment irradiated with 4.2 mw/cm2 UVA for 40 mins and measured after 24 hrs day of light irradiation by H and E staining based microscopic analysis; type: organism-based, Cavia porcellus; settings: in vivo, topical_or_ocular, in the assay text read “72 hrs” for “24 hrs”; how it was run: as §3
[29] = target: Dual specificity calcium/calmodulin-dependent 3',5'-cyclic nucleotide phosphodiesterase 1A (Homo sapiens, UniProt P54750); assay: Inhibition of PDE1A (unknown origin); how it was run: as §1
[30] = target: Dual specificity calcium/calmodulin-dependent 3',5'-cyclic nucleotide phosphodiesterase 1B (Homo sapiens, UniProt Q01064); assay: Inhibition of PDE1B (unknown origin); how it was run: as §1
[31] = target: Dual specificity calcium/calmodulin-dependent 3',5'-cyclic nucleotide phosphodiesterase 1C (Homo sapiens, UniProt Q14123); assay: Inhibition of PDE1C (unknown origin)
How it was run: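 For PDE1A, PDE1B and PDE1C, the reaction buffer was also supplemented with 0.2 mM CaCl2 and […]. Otherwise the same SPA run as the other PDEs: [3H]-nucleotide hydrolysis at 30 °C for 30 min, in duplicate.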

[32] = target: cGMP-dependent 3',5'-cyclic phosphodiesterase (Homo sapiens, UniProt O00408); assay: Inhibition of PDE2A (unknown origin); how it was run: as §1
[33] = target: cGMP-inhibited 3',5'-cyclic phosphodiesterase 3A (Homo sapiens, UniProt Q14432); assay: Inhibition of PDE3A (unknown origin); how it was run: as §1
[34] = target: cGMP-inhibited 3',5'-cyclic phosphodiesterase 3B (Homo sapiens, UniProt Q13370); assay: Inhibition of PDE3B (unknown origin); how it was run: as §1
[35] = target: T1, 3',5'-cyclic-AMP phosphodiesterase 4B; assay: Inhibition of PDE4B (unknown origin); how it was run: as §1
[36] = target: cGMP-specific 3',5'-cyclic phosphodiesterase (Homo sapiens, UniProt O76074); assay: Inhibition of PDE5A (unknown origin); how it was run: as §1
[37] = target: High affinity 3',5'-cyclic-AMP phosphodiesterase 7A (Homo sapiens, UniProt Q13946); assay: Inhibition of PDE7A (unknown origin); how it was run: as §1
[38] = target: cAMP and cAMP-inhibited cGMP 3',5'-cyclic phosphodiesterase 10A (Homo sapiens, UniProt Q9Y233); assay: Inhibition of PDE10A (unknown origin); how it was run: as §1
[39] = target: T1, 3',5'-cyclic-AMP phosphodiesterase 4B; assay: Inhibition of PDE4B (unknown origin) assessed as hydrolysis of [3H]-cAMP into [3H]-AMP incubated for 30 mins by scintillation of proximity assay

T1 sequence (Q07343 whole entry): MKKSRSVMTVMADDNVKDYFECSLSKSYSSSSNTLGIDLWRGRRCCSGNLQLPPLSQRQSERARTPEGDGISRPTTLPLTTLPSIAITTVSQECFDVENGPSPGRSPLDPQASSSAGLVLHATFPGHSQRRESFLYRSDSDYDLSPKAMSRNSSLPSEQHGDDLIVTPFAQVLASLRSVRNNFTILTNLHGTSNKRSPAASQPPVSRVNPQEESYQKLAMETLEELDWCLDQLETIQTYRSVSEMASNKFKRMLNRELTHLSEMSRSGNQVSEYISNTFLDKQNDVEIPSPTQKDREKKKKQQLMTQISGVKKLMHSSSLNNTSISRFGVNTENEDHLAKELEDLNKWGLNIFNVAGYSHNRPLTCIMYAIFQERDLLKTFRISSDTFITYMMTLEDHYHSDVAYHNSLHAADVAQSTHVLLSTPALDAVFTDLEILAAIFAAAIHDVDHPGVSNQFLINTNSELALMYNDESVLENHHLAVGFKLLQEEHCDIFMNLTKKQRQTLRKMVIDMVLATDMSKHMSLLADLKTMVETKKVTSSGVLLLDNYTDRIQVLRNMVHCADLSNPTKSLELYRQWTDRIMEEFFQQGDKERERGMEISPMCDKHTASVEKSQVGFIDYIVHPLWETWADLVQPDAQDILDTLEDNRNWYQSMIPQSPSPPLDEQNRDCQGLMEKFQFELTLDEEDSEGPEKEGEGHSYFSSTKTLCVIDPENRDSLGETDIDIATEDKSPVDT
Chain of cAMP and cAMP-inhibited cGMP 3',5'-cyclic phosphodiesterase 10A (Q9Y233 whole entry): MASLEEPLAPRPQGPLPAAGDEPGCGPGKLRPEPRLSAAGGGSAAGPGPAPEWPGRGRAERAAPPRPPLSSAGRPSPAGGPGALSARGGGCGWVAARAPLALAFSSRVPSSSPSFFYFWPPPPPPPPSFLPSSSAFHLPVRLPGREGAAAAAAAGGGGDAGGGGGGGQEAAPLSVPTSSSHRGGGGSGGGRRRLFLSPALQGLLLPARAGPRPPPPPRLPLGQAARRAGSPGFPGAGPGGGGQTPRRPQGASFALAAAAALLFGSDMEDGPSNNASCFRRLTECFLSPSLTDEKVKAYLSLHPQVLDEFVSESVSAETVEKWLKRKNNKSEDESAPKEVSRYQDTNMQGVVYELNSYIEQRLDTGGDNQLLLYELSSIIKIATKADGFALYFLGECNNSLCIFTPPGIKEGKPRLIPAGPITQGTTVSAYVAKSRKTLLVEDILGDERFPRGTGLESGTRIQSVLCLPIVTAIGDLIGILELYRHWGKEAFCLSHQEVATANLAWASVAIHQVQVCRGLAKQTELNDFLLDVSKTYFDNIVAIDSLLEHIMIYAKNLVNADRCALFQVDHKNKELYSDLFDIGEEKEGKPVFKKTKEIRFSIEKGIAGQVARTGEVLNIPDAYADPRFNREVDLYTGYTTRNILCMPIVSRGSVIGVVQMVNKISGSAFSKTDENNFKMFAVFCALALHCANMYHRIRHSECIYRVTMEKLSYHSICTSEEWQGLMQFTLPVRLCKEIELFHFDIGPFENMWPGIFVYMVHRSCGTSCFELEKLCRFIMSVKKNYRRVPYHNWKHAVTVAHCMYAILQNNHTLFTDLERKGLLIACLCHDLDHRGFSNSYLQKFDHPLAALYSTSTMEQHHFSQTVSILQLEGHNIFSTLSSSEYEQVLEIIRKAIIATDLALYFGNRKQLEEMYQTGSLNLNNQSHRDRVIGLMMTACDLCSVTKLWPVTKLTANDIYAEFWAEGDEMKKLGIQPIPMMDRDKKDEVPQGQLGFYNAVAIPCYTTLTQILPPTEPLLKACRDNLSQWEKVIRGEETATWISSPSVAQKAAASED
Chain of cGMP-inhibited 3',5'-cyclic phosphodiesterase 3A (Q14432 whole entry): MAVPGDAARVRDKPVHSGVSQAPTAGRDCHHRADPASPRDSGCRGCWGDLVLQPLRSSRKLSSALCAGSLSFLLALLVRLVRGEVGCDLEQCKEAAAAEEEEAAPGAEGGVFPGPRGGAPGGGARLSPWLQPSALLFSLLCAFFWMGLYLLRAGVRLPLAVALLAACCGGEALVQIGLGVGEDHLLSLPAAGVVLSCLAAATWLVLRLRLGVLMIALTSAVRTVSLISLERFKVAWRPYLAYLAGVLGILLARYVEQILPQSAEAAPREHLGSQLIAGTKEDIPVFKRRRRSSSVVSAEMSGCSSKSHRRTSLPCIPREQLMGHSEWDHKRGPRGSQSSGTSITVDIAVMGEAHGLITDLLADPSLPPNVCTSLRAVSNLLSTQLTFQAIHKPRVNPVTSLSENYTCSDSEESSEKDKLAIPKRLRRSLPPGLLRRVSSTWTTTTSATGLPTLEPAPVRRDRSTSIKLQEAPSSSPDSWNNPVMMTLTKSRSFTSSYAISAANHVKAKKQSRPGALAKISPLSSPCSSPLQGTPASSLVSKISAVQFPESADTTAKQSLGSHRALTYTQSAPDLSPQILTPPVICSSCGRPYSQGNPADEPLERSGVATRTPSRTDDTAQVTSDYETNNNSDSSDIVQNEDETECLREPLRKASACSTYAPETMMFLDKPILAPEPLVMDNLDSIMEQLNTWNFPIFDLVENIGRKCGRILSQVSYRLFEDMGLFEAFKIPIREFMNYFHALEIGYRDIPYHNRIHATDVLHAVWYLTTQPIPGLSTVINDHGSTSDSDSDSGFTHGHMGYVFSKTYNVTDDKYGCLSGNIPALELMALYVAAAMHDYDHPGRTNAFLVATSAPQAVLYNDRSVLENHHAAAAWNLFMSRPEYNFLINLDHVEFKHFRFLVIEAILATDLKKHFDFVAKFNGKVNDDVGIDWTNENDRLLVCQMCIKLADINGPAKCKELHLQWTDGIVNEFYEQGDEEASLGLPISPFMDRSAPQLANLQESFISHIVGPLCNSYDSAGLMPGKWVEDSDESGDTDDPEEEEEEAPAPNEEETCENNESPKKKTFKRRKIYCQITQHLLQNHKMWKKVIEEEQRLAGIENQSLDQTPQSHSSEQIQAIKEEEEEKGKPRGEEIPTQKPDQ
Chain of Dual specificity calcium/calmodulin-dependent 3',5'-cyclic nucleotide phosphodiesterase 1B (Q01064 whole entry): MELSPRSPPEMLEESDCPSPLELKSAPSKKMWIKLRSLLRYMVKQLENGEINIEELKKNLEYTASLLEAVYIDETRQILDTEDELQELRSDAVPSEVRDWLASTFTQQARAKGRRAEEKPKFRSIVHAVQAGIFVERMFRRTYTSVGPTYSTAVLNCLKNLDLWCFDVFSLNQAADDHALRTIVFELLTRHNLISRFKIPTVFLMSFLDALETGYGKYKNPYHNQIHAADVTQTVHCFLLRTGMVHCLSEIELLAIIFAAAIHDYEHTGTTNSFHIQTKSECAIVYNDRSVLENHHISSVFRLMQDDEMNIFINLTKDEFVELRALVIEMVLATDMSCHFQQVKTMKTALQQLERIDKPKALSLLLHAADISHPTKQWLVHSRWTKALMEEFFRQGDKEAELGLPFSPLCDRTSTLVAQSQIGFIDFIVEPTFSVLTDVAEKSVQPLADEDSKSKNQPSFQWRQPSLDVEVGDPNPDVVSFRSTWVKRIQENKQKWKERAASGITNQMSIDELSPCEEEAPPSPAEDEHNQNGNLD
Chain of cGMP-dependent 3',5'-cyclic phosphodiesterase (O00408 whole entry): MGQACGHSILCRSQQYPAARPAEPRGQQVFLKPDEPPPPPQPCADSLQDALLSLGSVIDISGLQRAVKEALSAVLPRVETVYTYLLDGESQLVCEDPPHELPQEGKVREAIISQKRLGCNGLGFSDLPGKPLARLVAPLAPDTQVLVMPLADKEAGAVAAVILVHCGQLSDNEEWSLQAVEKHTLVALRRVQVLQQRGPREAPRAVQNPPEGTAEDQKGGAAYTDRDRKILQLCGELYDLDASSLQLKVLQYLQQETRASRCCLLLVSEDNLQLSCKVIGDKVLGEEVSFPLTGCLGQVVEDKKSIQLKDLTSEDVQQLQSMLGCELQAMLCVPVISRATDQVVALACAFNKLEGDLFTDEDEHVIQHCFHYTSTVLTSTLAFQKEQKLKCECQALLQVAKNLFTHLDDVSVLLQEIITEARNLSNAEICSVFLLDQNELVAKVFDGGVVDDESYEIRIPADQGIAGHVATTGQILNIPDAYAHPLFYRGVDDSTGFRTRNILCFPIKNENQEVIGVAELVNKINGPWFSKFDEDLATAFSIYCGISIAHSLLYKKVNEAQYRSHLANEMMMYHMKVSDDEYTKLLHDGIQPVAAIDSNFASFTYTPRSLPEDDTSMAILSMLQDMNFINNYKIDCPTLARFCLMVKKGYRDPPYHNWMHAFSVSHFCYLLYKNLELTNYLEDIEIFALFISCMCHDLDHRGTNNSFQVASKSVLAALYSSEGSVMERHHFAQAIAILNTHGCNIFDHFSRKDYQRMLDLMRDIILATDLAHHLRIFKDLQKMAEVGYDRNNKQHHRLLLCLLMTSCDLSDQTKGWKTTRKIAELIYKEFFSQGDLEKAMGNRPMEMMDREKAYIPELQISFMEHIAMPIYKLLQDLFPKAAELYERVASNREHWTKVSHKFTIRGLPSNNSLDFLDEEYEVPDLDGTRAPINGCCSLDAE
Chain of Dual specificity calcium/calmodulin-dependent 3',5'-cyclic nucleotide phosphodiesterase 1A (P54750 whole entry): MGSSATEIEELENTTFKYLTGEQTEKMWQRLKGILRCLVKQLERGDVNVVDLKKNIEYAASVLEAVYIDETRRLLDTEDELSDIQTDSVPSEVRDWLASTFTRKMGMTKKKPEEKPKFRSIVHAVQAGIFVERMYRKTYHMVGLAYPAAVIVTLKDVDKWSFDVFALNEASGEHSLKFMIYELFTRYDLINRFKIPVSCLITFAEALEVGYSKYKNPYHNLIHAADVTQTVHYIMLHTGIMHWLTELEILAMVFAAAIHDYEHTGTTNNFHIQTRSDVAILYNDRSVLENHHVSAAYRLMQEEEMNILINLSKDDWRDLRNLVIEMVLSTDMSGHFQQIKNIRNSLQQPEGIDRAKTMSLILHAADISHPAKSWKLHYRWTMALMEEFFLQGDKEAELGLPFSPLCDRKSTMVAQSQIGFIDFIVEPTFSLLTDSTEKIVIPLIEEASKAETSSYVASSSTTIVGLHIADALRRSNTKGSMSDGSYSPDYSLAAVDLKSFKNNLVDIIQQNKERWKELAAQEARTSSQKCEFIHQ

Compound: OB1OCc2cc(Oc3ccc4cc(C(F)(F)F)ccc4n3)ccc21
- IC50 [1]: 0.42 nM
- inhibition (INH) (Mus musculus [2]): 65.85%
- Ratio IC50 (Homo sapiens [3]): 154
- Ratio IC50 (Homo sapiens [4]): 138
- Ratio IC50 (Homo sapiens [5]): 2060
- Ratio IC50 (Homo sapiens [6]): 286
- Ratio IC50 (Homo sapiens [7]): 19400
- Ratio IC50 (Homo sapiens [8]): 17100
- Ratio IC50 (Homo sapiens [9]): 1950
- Ratio IC50 (Homo sapiens [10]): 83
- Ratio IC50 (Homo sapiens [11]): 10800
- Activity (Mus musculus [12]): 0.29 mm
- Activity (Mus musculus [13]): 0.32 mm
- Activity (Mus musculus [14]): 73.33%
- Activity [15]: Non-Toxic
- Activity [16]: Non-Toxic
- Activity [17]: Non-Toxic
- Activity [18]: Non-Toxic
- Activity [19]: Non-Toxic
- Activity [20]: Non-Toxic
- Activity [21]: Non-Toxic
- Activity [22]: Non-Toxic
- Activity [23]: Non-Toxic
- Activity [24]: Non-Toxic
- Activity [25]: Non-Toxic
- Activity [26]: Non-Toxic
- Activity [27]: Non-Toxic
- Activity [28]: Non-Toxic
- IC50 [29]: 64.7 nM
- IC50 [30]: 58 nM
- IC50 [31]: 866 nM
- IC50 [32]: 120 nM
- IC50 [33]: 8130 nM
- IC50 [34]: 7190 nM
- IC50 [35]: 0.42 nM
- IC50 [36]: 819 nM
- IC50 [37]: 34.7 nM
- IC50 [38]: 4520 nM

Compound: COC(=O)c1cccc2cc(Oc3ccc4c(c3)COB4O)ccc12
- IC50 [1]: 21.9 nM

Compound: O=c1ccoc2cc(Oc3ccc4c(c3)COB4O)ccc12
- IC50 [1]: 18.9 nM

Compound: O=C(O)c1cccc2nc(Oc3ccc4c(c3)COB4O)ccc12
- IC50 [1]: 124 nM
- inhibition (INH) (Mus musculus [2]): 45.76%

Compound: N#Cc1ccc(Oc2ccc3c(c2)COB3O)cc1 [CRISABOROLE]
- IC50 [1]: 57.2 nM
- inhibition (INH) (Mus musculus [2]): 43.55%
- Ratio IC50 (Homo sapiens [3]): 85
- Ratio IC50 (Homo sapiens [4]): 271
- Ratio IC50 (Homo sapiens [5]): 1080
- Ratio IC50 (Homo sapiens [6]): 55
- Ratio IC50 (Homo sapiens [7]): 970
- Ratio IC50 (Homo sapiens [8]): 891
- Ratio IC50 (Homo sapiens [9]): 850
- Ratio IC50 (Homo sapiens [10]): 31
- Ratio IC50 (Homo sapiens [11]): 1480
- Activity (Mus musculus [12]): 0.29 mm
- Activity (Mus musculus [13]): 0.37 mm
- Activity (Mus musculus [14]): 32.5%
- Activity [27]: Non-Toxic
- Activity [28]: Non-Toxic
- IC50 [29]: 5600 nM
- IC50 [30]: 17900 nM
- IC50 [31]: 71000 nM
- IC50 [32]: 3630 nM
- IC50 [33]: 64000 nM
- IC50 [34]: 58800 nM
- IC50 [35]: 70 nM
- IC50 [36]: 56100 nM
- IC50 [37]: 2030 nM
- IC50 [38]: 97600 nM

Compound: CC(=O)c1cccc2nc(Oc3ccc4c(c3)COB4O)ccc12
- inhibition (INH) (Mus musculus [2]): 39.56%
- IC50 [39]: 3.05 nM

Compound: COC(=O)c1cccc2nc(Oc3ccc4c(c3)COB4O)ccc12
- IC50 [1]: 6.44 nM
- inhibition (INH) (Mus musculus [2]): 55.62%

Compound: COC(=O)c1cc(Oc2ccc3c(c2)COB3O)nc2ccccc12
- IC50 [1]: 8.25 nM
- inhibition (INH) (Mus musculus [2]): 30.6%

Reference: ChEMBL document CHEMBL4813940, “Design, synthesis and biological evaluation of novel benzoxaborole derivatives as potent PDE4 inhibitors for topical treatment of atopic dermatitis” (Eur J Med Chem, 2021)
